# Hits are enriched below; roughly 2.3% of the tested compounds scored in any of these assays.
# TRPC6 inhibitor – blocks the mouse TRPC6 cation channel; Q61143; HEK293-TRPC6, membrane potential dye, ACh-evoked depolarization; stronger effect = lower value; B-score at 10 µM; actives 1.1% (n = 310,000);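 active means B-score under library mean minus 3 SD, initial fluorescence not abnormally high, positive integrated signal ratio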;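 further: B-score derived from integrated fluorescence ratio over the kinetic read; more negative B-score means stronger inhibition of depolarization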
# Target sequence (Q61143 whole entry, looked up): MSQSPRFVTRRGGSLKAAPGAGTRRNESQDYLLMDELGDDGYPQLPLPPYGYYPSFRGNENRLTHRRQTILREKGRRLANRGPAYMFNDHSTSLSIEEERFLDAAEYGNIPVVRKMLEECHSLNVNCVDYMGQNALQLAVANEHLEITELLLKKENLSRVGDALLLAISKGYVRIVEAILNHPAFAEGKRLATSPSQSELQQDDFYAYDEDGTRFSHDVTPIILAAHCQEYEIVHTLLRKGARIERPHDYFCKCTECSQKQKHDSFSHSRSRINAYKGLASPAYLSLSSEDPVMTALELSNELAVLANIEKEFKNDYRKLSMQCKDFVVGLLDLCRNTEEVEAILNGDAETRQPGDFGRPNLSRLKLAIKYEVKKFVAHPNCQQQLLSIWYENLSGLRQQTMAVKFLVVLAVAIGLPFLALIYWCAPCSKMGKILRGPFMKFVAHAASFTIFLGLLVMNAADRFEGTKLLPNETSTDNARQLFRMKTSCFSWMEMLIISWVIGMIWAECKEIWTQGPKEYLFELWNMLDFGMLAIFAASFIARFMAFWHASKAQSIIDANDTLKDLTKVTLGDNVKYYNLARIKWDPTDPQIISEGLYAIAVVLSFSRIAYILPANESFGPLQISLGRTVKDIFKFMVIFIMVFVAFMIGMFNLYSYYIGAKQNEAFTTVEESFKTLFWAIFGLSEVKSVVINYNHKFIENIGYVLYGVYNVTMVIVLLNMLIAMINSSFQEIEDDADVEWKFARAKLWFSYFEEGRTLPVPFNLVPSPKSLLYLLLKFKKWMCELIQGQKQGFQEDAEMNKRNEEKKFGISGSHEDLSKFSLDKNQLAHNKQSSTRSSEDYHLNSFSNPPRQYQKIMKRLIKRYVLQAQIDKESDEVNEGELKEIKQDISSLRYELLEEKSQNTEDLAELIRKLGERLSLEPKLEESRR
# TRPC4 potent – allosterically enhances the mouse TRPC4 cation channel | HEK293 TRPC4beta/mu-opioid, DAMGO EC20, Fluo-4 Ca2+ flux; stronger effect = higher value | B-score at 10 µM | actives 0.42% (n = 310,000);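 active means B-score of calcium response area above 5 SD of library B-scores, with initial fluorescence ratio within 5 SD of library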;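 further: B-score of integrated fluorescence ratio over time as area under calcium response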
# TRPC4 inh – blocks the mouse TRPC4 cation channel; Q9QUQ5; HEK293 TRPC4beta/mu-opioid, DAMGO-evoked Fluo4 calcium flux; stronger effect = lower value; B-score at 10 µM; actives 0.39% (n = 300,000);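 active means B-score over 3 SD under the library average, no early fluorescence shift, positive overall ratio signal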
#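 Assay system: TRPC4beta/mu-opioid receptor HEK293 cell line; compound dosing: single concentration per test compound; detection: Fluo4 Ca2+ flux fluorescence; evaluation: per-well B score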
# TRPC4 act – TRPC4 (mouse) channel activation; Q9QUQ5; HEK293 TRPC4beta/mu-opioid, Fluo4 calcium fluorescence; stronger effect = higher value; B-score at 10 µM; actives 0.49% (n = 310,000);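 active means B-score above 5 SD of library B-scores, and initial fluorescence ratio not above library mean plus 5 SD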;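 further: positive B-score marks a calcium rise read as TRPC4 activation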
#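 Test system: HEK293 cells stably co-expressing mouse TRPC4beta and mu-opioid receptor | Schedule: Fluo4 dye loading 45 min at room temperature, 110 s recording | Measured by: Kinetic Fluo4 calcium fluorescence, 5 s baseline at 1 Hz | Evaluation: B score of integrated ratio | Controls: Buffer (low) and maximal DAMGO (high)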
# TRPC6 activator – activators of mouse TRPC6 channel. Q61143. actives 0.13% (n = 310,000). HEK293-TRPC6 membrane potential dye fluorescence; stronger effect = higher value. B-score at 10 µM;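 active means B-score of the integrated fluorescence ratio above library mean plus 3 SD, and starting fluorescence ratio within library mean plus 5 SD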;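 further: higher score means more depolarization so channel activation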
# TRPC4 sel inh 2 – second selectivity test of TRPC6 inhibitors: effect on mouse TRPC4. shares compounds with TRPC6 inhibitor. inhibition, % at 10 µM. actives 42% (n = 920). HEK293 TRPC4/MOR, membrane potential dye fluorescence; channel activated by saturating DAMGO dose;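 active means compounds whose fluorescence signal differed from control wells by over 3 SD, either direction, in both duplicate plates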
# TRPC4 spec – tests whether TRPC6 inhibitors also affect mouse TRPC4. shares compounds with TRPC6 inhibitor. HEK293 TRPC4/mu-opioid, membrane potential fluorescence. activity change, negative = inhibition, % at 10 µM. actives 61% (n = 920). AID 2777;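 active means rise or fall in signal beyond 3 SD of buffer-only wells in both replicate plates, either sign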;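 further: integrated kinetic ratio of fluorescence range over baseline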
# HEK293 MPD ctr 2-1 – parental HEK293 nonspecific activity of TRPC6 inhibitors, second screen | shares compounds with TRPC6 inhibitor | parental HEK293 membrane potential dye fluorescence; maximal acetylcholine challenge after compound addition | signal change vs control, % at 10 µM | actives 31% (n = 920) | AID 2779;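 active means membrane potential signal moving either way by over 3 SD of the maximum-effect control, in both duplicate plates, meaning non-specific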
# HEK293 MPD ctr-1 – counter-screen for TRPC6 inhibitors: effect in parental HEK293 cells. shares compounds with TRPC6 inhibitor. actives 60% (n = 920). membrane potential signal change, % at 10 µM. parental HEK293 membrane potential dye fluorescence. AID 2780;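 active means membrane potential signal shifting up or down by more than 3 SD of buffer-only wells, on both duplicate plates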
# HEK293 MPD ctr-2 – parental HEK293 nonspecific activity of TRPC6 modulators. shares compounds with TRPC6 inhibitor. membrane potential dye fluorescence. membrane potential signal change, % at 10 µM. actives 51% (n = 2,400);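 active means membrane potential signal moves up or down beyond 5 SD from buffer-only wells, on both duplicate plates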
# HEK293 MPD ctr 2-2 – second check of TRPC6 modulator effects in parental HEK293 cells | shares compounds with TRPC6 inhibitor | membrane potential dye fluorescence; after compound, maximal acetylcholine stimulation | inhibition, % at 10 µM | actives 14% (n = 2,400);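 active means membrane potential signal drops by more than 5 SD from the mean control signal, in both duplicate plates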;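 further: plate controls were acetylcholine ECmax control wells for no effect and buffer only wells for full effect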
# TRPC4 ctr mod – selectivity of TRPC6 modulators against mouse TRPC4; HEK293 TRPC4/mu-opioid, membrane potential fluorescence; actives 69% (n = 2,400); percent change from control (negative = decrease, positive = increase), % at 10 µM; shares compounds with TRPC6 inhibitor;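 active means membrane potential signal moved up or down beyond 5 SD of buffer control wells, in both duplicate plates, actives on both sides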;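 further: plate controls were assay buffer wells for no effect and DAMGO maximal-effect wells for full effect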
# TRPC4 ctr inh 2 – mouse TRPC4 off-target activity of TRPC6 modulators, second screen | shares compounds with TRPC6 inhibitor | actives 55% (n = 2,400) | inhibition, % at 10 µM | HEK293 TRPC4/mu-opioid, membrane potential dye fluorescence; stimulated with maximal-effect DAMGO;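 active means drop in membrane potential signal beyond 5 SD of the control wells in both duplicate plates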;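 further: TRPC4 counter screen for TRPC6 hits run under conditions tuned for TRPC6 not TRPC4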
# TRPC6 block conf – confirmation of mouse TRPC6 inhibitors; shares compounds with TRPC6 inhibitor; HEK293-TRPC6, membrane potential dye, ACh-evoked depolarization; inhibition, % at 10 µM; actives 43% (n = 3,300);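 active means fluorescence ratio falls more than 5 SD below the full-stimulation control mean, in both duplicate runs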;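 further: integrated fluorescence ratio of peak minus minimum over baseline after agonist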
# TRPC6 act confirm – confirmation of mouse TRPC6 activators. shares compounds with TRPC6 inhibitor. activation, % at 10 µM. AID 488961. HEK293-TRPC6 membrane potential dye fluorescence, FDSS. actives 11% (n = 2,800);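 active means ratio signal rise beyond 5 SD above unstimulated control wells' mean, seen in both duplicate runs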;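 further: plate controls were buffer EC0 wells for no effect and acetylcholine ECmax response for full effect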
# * = called active by the depositor; i = inactive; x = no result shown; + = active, no number.
SMILES,TRPC6 inhibitor,TRPC4 potent,TRPC4 inh,TRPC4 act,TRPC6 activator,HEK293 MPD ctr-2,HEK293 MPD ctr 2-2,TRPC4 ctr mod,TRPC4 ctr inh 2,TRPC6 block conf,TRPC6 act confirm,others
CC1(C)CN=c2s/c(=C\c3ccc(Cl)cc3)c(=O)n2C1,-7.26*,16*,i,i,i,x,x,x,x,i,i,TRPC4 sel inh 2=54.0%*;TRPC4 spec=-10.3%*;HEK293 MPD ctr 2-1=i;HEK293 MPD ctr-1=i
CCCCOC(=O)C[N+](C)(C)CCOC1CC2CCC1(C)C2(C)C (stereo not given),-5.19*,i,i,i,i,99.0%*,i,23.0%*,i,38.5%*,x,
O=[N+]([O-])c1ccc(/C=N/Nc2nc(N3CCCCC3)nc(N3CCCCC3)n2)cc1,-5.95*,i,i,i,i,i,i,i,i,i,i,
Cc1cccc(OCC(O)Cn2c(=N)n(Cc3ccccc3)c3ccccc32)c1 (stereo not given),-5.67*,i,i,55*,i,145.0%*,i,68.0%*,111.5%*,49.5%*,x,
CCOC(=O)CSc1nc(C(C)C)nc2sc(C)c(C)c12,i,i,i,i,i,x,x,x,x,x,x,
CC(C)Cn1c(=O)c(C(=O)Nc2ccncc2)c(O)c2ccccc21,-11.7*,i,i,i,i,x,x,x,x,83.7%*,i,TRPC4 sel inh 2=i;TRPC4 spec=-14.8%*;HEK293 MPD ctr 2-1=-83.5%*;HEK293 MPD ctr-1=i
CC(C)c1ccc(S(=O)(=O)N2CCN(C(=O)c3cccc(F)c3)CC2)cc1,i,i,i,i,16.9*,i,i,19.5%*,i,x,186.0%*,
Cc1nc2ccccc2n1CCCOc1ccccc1,i,i,i,i,i,x,x,x,x,x,x,
COc1ccc(-c2cc(-c3cc(OC)ccc3O)[nH]n2)cc1,i,i,i,i,i,x,x,x,x,x,x,
OCCCn1c(-c2ccccc2)csc1=Nc1ccccc1,-5.76*,i,i,i,i,382.0%*,141.0%*,76.5%*,i,126.0%*,x,
CCOc1ccc2nc(Cl)c(C3CC(c4ccccc4)=NN3C(=O)c3ccco3)cc2c1 (stereo not given),i,i,i,i,i,x,x,x,x,x,x,
Cc1cccc(C)c1OCc1cc(C(=O)N2CCN(c3ccccc3)CC2C)no1 (stereo not given),i,i,i,i,i,x,x,x,x,x,x,
N=c1n(CCN2CCCC2)c2ccccc2n1CC(O)c1ccco1 (stereo not given),i,i,i,i,i,x,x,x,x,x,x,
CCCCC(=O)c1c(O)c2ccccc2oc1=O,i,i,i,i,i,x,x,x,x,x,x,
O=C1Nc2cc(C(=O)N3CCN(c4ccccc4F)CC3)ccc2NC1CSCc1ccccc1F (stereo not given),i,i,i,i,i,x,x,x,x,x,x,
CCOC(=O)c1[nH]c2ccc(OC)cc2c1NC(=O)/C=C/c1ccc2c(c1)OCO2,i,i,i,i,i,x,x,x,x,x,x,
CCCn1c(COc2ccc(C(=O)O)cc2)nc2ccccc21,i,i,i,i,i,x,x,x,x,x,x,
NS(=O)(=O)c1ccc(NC(=S)NCc2ccc3c(c2)OCO3)cc1,-6.76*,i,i,i,i,i,i,i,i,i,i,
Cc1cc(-n2cccn2)ccc1CN1CCN(CC(C)C)C(CCO)C1 (stereo not given),-8.35*,i,i,i,i,x,x,x,x,57.5%*,i,TRPC4 sel inh 2=i;TRPC4 spec=4.3%*;HEK293 MPD ctr 2-1=26.5%*;HEK293 MPD ctr-1=5.6%*
O=C(CN1C(=O)COc2ccccc21)NCCCN1CCCC1,i,i,i,i,i,x,x,x,x,x,x,
CCOC(=O)c1cnc2c(C(=O)OC)cccc2c1NCCN1CCOCC1,-5*,i,i,i,i,137.0%*,i,20.5%*,47.0%*,48.0%*,x,
COc1ccc2nc(C)cc(Nc3ccc(N4CCN(C)CC4)cc3)c2c1,-9.6*,i,i,i,i,x,x,x,x,85.7%*,i,TRPC4 sel inh 2=57.0%*;TRPC4 spec=-23.6%*;HEK293 MPD ctr 2-1=-94.5%*;HEK293 MPD ctr-1=-291.5%*
Cc1cc(NC(=O)CC#N)n(-c2ccccc2)n1,i,i,i,i,i,x,x,x,x,x,x,
CCN(CC)CC(O)COc1ccc2c(c1)c(C(C)=O)c(C)n2-c1ccccc1 (stereo not given),-5.54*,i,i,i,i,i,i,i,74.5%*,50.0%*,i,
CN(C)CC#CCC(O)(c1ccccc1)C1CCCCC1 (stereo not given),-6.53*,i,i,i,i,i,105.0%*,19.5%*,36.0%*,78.5%*,i,
Cc1ccc(CN2CCSc3ccc(C(=O)NCc4ccccn4)cc32)cc1,i,i,i,i,i,x,x,x,x,x,x,
O=C(COc1ccc2cc(Br)ccc2c1Br)N1CCOCC1,i,i,i,i,i,x,x,x,x,x,x,
COc1ccc(C(=O)CN2CCN(c3cc(C)nc4ccccc34)CC2)cc1,i,i,i,i,i,x,x,x,x,x,x,
CC(O)CSc1nc2c(c(=O)[nH]c(=O)n2C)n1CC(O)COc1ccccc1 (stereo not given),i,i,i,i,i,x,x,x,x,x,x,
